What was measured:
Type in all cases: functional
OVCAR-8 = assay: Anticancer activity against human OVCAR8 cells after 48 hrs by sulforhodamine B assay; settings: OVCAR-8, 48 h
How it was run: (§1)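 NCI 60-cell-line anticancer screen. Each compound is tested at a minimum of five concentrations in 10-fold dilutions with 48 h drug exposure. Cell viability/growth is estimated by sulforhodamine B protein staining. GI50 is the log10 molar concentration giving 50% growth inhibition, read from the dose-response curves and mean graphs of the NCI data screening report. TGI was taken from double screens.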

UACC-62 = assay: Anticancer activity against human UACC62 cells after 48 hrs by sulforhodamine B assay; settings: UACC-62, 48 h
How it was run: (§2)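 Tested in the NCI 60-human-tumour-cell-line screen. Compounds were applied at a minimum of five concentrations in 10-fold dilutions with 48 h exposure. Cell growth was estimated by sulforhodamine B protein staining. GI50 (log10 of molar concentration giving 50% growth inhibition) and TGI were read from the data sheets, dose-response curves and mean graphs. Some cell lines were screened twice.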

SF-539 = assay: Anticancer activity against human SF539 cells after 48 hrs by sulforhodamine B assay; settings: SF-539, 48 h; how it was run: as §1
MDA-N = assay: Anticancer activity against human MDA-N cells after 48 hrs by sulforhodamine B assay; how it was run: as §1
T47D = assay: Anticancer activity against human T47D cells after 48 hrs by sulforhodamine B assay; how it was run: as §2
CCRF-CEM = assay: Anticancer activity against human CCRF-CEM cells after 48 hrs by sulforhodamine B assay; how it was run: as §1
COLO 205 = assay: Anticancer activity against human COLO205 cells after 48 hrs by sulforhodamine B assay; settings: COLO 205, 48 h; how it was run: as §1
LOX IMVI = assay: Anticancer activity against human LOXIMVI cells after 48 hrs by sulforhodamine B assay; how it was run: as §1
SNB-19 = assay: Anticancer activity against human SNB19 cells after 48 hrs by sulforhodamine B assay; settings: SNB-19, 48 h; how it was run: as §1
SK-MEL-28 = assay: Anticancer activity against human SK-MEL-28 cells after 48 hrs by sulforhodamine B assay; settings: SK-MEL-28, 48 h; how it was run: as §1
M14 = assay: Anticancer activity against human M14 cells after 48 hrs by sulforhodamine B assay; settings: M14, 48 h; how it was run: as §1
MOLT-4 = assay: Anticancer activity against human MOLT4 cells after 48 hrs by sulforhodamine B assay; settings: MOLT-4, 48 h; how it was run: as §1
RXF 393 = assay: Anticancer activity against human RXF393 cells after 48 hrs by sulforhodamine B assay; settings: RXF 393, 48 h; how it was run: as §1
OVCAR-5 = assay: Anticancer activity against human OVCAR5 cells after 48 hrs by sulforhodamine B assay; settings: OVCAR-5, 48 h; how it was run: as §1
SK-OV-3 = assay: Anticancer activity against human SKOV3 cells after 48 hrs by sulforhodamine B assay; settings: SK-OV-3, 48 h; how it was run: as §1
NCI-H322M = assay: Anticancer activity against human NCI-H322M cells after 48 hrs by sulforhodamine B assay; how it was run: as §1
NCI-H226 = assay: Anticancer activity against human NCI-H226 cells after 48 hrs by sulforhodamine B assay; settings: NCI-H226, 48 h; how it was run: as §1
U-251 = assay: Anticancer activity against human U251 cells after 48 hrs by sulforhodamine B assay; settings: U-251, 48 h; how it was run: as §2
A498 = assay: Anticancer activity against human A498 cells after 48 hrs by sulforhodamine B assay; settings: A498, 48 h; how it was run: as §1
UACC-257 = assay: Anticancer activity against human UACC257 cells after 48 hrs by sulforhodamine B assay; settings: UACC-257, 48 h; how it was run: as §2
OVCAR-4 = assay: Anticancer activity against human OVCAR4 cells after 48 hrs by sulforhodamine B assay; settings: OVCAR-4, 48 h; how it was run: as §1
PC-3 = assay: Anticancer activity against human PC3 cells after 48 hrs by sulforhodamine B assay; settings: PC-3, 48 h; how it was run: as §1
HCC 2998 = assay: Anticancer activity against human HCC2998 cells after 48 hrs by sulforhodamine B assay; settings: HCC 2998, 48 h; how it was run: as §1
OVCAR-3 = assay: Anticancer activity against human OVCAR-3 cells after 48 hrs by sulforhodamine B assay; settings: OVCAR-3, 48 h; how it was run: as §1
MDA-MB-231 = assay: Anticancer activity against human MDA-MB-231 cells after 48 hrs by sulforhodamine B assay; settings: MDA-MB-231, 48 h; how it was run: as §1
HCT-15 = assay: Anticancer activity against human HCT15 cells after 48 hrs by sulforhodamine B assay; settings: HCT-15, 48 h; how it was run: as §1
KM12 = assay: Anticancer activity against human KM12 cells after 48 hrs by sulforhodamine B assay; settings: KM12, 48 h; how it was run: as §1
MCF7 = assay: Anticancer activity against human MCF7 cells after 48 hrs by sulforhodamine B assay; settings: MCF7, 48 h; how it was run: as §1
SW-620 = assay: Anticancer activity against human SW620 cells after 48 hrs by sulforhodamine B assay; settings: SW-620, 48 h; how it was run: as §2
ACHN = assay: Anticancer activity against human ACHN cells after 48 hrs by sulforhodamine B assay; how it was run: as §1
SR = assay: Anticancer activity against human SR cells after 48 hrs by sulforhodamine B assay; how it was run: as §2
EKVX = assay: Anticancer activity against human EKVX cells after 48 hrs by sulforhodamine B assay; how it was run: as §1
SNB-75 = assay: Anticancer activity against human SNB75 cells after 48 hrs by sulforhodamine B assay; settings: SNB-75, 48 h; how it was run: as §2
[1] = Anticancer activity against human […] cells after 48 hrs by sulforhodamine B assay; how it was run: as §1
IGROV-1 = assay: Anticancer activity against human IGROV1 cells after 48 hrs by sulforhodamine B assay; settings: IGROV-1, 48 h; how it was run: as §1
SK-MEL-2 = assay: Anticancer activity against human SK-MEL-2 cells after 48 hrs by sulforhodamine B assay; settings: SK-MEL-2, 48 h; how it was run: as §1
MDA-MB-435 = assay: Anticancer activity against human MDA-MB-435 cells after 48 hrs by sulforhodamine B assay; settings: MDA-MB-435, 48 h; how it was run: as §1
NCI-H460 = assay: Anticancer activity against human NCI-H460 cells after 48 hrs by sulforhodamine B assay; settings: NCI-H460, 48 h; how it was run: as §1
K562 = assay: Anticancer activity against human K562 cells after 48 hrs by sulforhodamine B assay; settings: K562, 48 h; how it was run: as §1
DU-145 = assay: Anticancer activity against human DU145 cells after 48 hrs by sulforhodamine B assay; settings: DU-145, 48 h; how it was run: as §1
SN12C = assay: Anticancer activity against human SN12C cells after 48 hrs by sulforhodamine B assay; how it was run: as §1
SF-268 = assay: Anticancer activity against human SF268 cells after 48 hrs by sulforhodamine B assay; settings: SF-268, 48 h; how it was run: as §1
CAKI-1 = assay: Anticancer activity against human Caki1 cells after 48 hrs by sulforhodamine B assay; settings: CAKI-1, 48 h; how it was run: as §1
SK-MEL-5 = assay: Anticancer activity against human SK-MEL-5 cells after 48 hrs by sulforhodamine B assay; settings: SK-MEL-5, 48 h; how it was run: as §1
UO-31 = assay: Anticancer activity against human UO31 cells after 48 hrs by sulforhodamine B assay; settings: UO-31, 48 h; how it was run: as §2
HOP-62 = assay: Anticancer activity against human HOP62 cells after 48 hrs by sulforhodamine B assay; settings: HOP-62, 48 h; how it was run: as §1
HL-60 = assay: Anticancer activity against human HL-60(TB) cells after 48 hrs by sulforhodamine B assay; settings: HL-60, 48 h
How it was run: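 NCI 60-cell-line anticancer screen. Drugs tested at a minimum of five concentrations at 10-fold dilutions with 48 h exposure. Cell growth estimated by sulforhodamine B protein assay. GI50 is log10 of the molar concentration giving 50% growth inhibition, read from the screening data sheet, dose-response curves and mean graphs.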

NCI/ADR-RES = assay: Anticancer activity against human NCI/ADR-RES cells after 48 hrs by sulforhodamine B assay; how it was run: as §1
NCI-H23 = assay: Anticancer activity against human NCI-H23 cells after 48 hrs by sulforhodamine B assay; settings: NCI-H23, 48 h; how it was run: as §1
TK-10 = assay: Anticancer activity against human TK10 cells after 48 hrs by sulforhodamine B assay; settings: TK-10, 48 h; how it was run: as §2
HT-29 = assay: Anticancer activity against human HT-29 cells after 48 hrs by sulforhodamine B assay; settings: HT-29, 48 h; how it was run: as §1
Malme-3M = assay: Anticancer activity against human MALME-3M cells after 48 hrs by sulforhodamine B assay; how it was run: as §1
786-0 = assay: Anticancer activity against human 786-0 cells after 48 hrs by sulforhodamine B assay; settings: 786-0, 48 h; how it was run: as §1
NCI-H522 = assay: Anticancer activity against human NCI-H522 cells after 48 hrs by sulforhodamine B assay; settings: NCI-H522, 48 h; how it was run: as §1
HCT-116 = assay: Anticancer activity against human HCT116 cells after 48 hrs by sulforhodamine B assay; settings: HCT-116, 48 h; how it was run: as §1
BT-549 = assay: Anticancer activity against human BT549 cells after 48 hrs by sulforhodamine B assay; settings: BT-549, 48 h; how it was run: as §1
HOP-92 = assay: Anticancer activity against human HOP92 cells after 48 hrs by sulforhodamine B assay; settings: HOP-92, 48 h; how it was run: as §1
[2] = Anticancer activity against human Hs 578T cells after 48 hrs by sulforhodamine B assay; how it was run: as §1
SF-295 = assay: Anticancer activity against human SF295 cells after 48 hrs by sulforhodamine B assay; settings: SF-295, 48 h; how it was run: as §1
A549 = assay: Anticancer activity against human A549 cells after 48 hrs by sulforhodamine B assay; settings: A549, 48 h; how it was run: as §1

C#C[C@@]1(O)[C@@H](CO)O[C@@H](n2ccc(N)nc2=O)[C@@H]1O [TAS-106]
GI50 (OVCAR-8): < 10 nM
GI50 (UACC-62): 31.6 nM
GI50 (SF-539): 39.8 nM
GI50 (MDA-N): 12.6 nM
GI50 (T47D): < 10 nM
GI50 (CCRF-CEM): < 10 nM
GI50 (COLO 205): < 10 nM
GI50 (LOX IMVI): < 10 nM
GI50 (SNB-19): 63.1 nM
GI50 (SK-MEL-28): 50.1 nM
GI50 (M14): 39.8 nM
GI50 (MOLT-4): < 10 nM
GI50 (RXF 393): 25.1 nM
GI50 (OVCAR-5): 50.1 nM
GI50 (SK-OV-3): 79.4 nM
GI50 (NCI-H322M): 19.9 nM
GI50 (NCI-H226): 15.8 nM
GI50 (U-251): 19.9 nM
GI50 (A498): < 10 nM
GI50 (UACC-257): 79.4 nM
GI50 (OVCAR-4): 158 nM
GI50 (PC-3): 31.6 nM
GI50 (HCC 2998): < 10 nM
GI50 (OVCAR-3): 79.4 nM
GI50 (MDA-MB-231): 39.8 nM
GI50 (HCT-15): < 10 nM
GI50 (KM12): < 10 nM
GI50 (MCF7): < 10 nM
GI50 (SW-620): < 10 nM
GI50 (ACHN): < 10 nM
GI50 (SR): < 10 nM
GI50 (EKVX): 63.1 nM
GI50 (SNB-75): 15.8 nM
GI50 [1]: < 10 nM
GI50 (IGROV-1): 12.6 nM
GI50 (SK-MEL-2): 12.6 nM
GI50 (MDA-MB-435): < 10 nM
GI50 (NCI-H460): < 10 nM
GI50 (K562): < 10 nM
GI50 (DU-145): < 10 nM
GI50 (SN12C): < 10 nM
GI50 (SF-268): 15.8 nM
GI50 (CAKI-1): < 10 nM
GI50 (SK-MEL-5): 10 nM
GI50 (UO-31): < 10 nM
GI50 (HOP-62): < 10 nM
GI50 (HL-60): < 10 nM
GI50 (NCI/ADR-RES): < 10 nM
GI50 (NCI-H23): 31.6 nM
GI50 (TK-10): 15.8 nM
GI50 (HT-29): < 10 nM
GI50 (Malme-3M): 15.8 nM
GI50 (786-0): < 10 nM
GI50 (NCI-H522): < 10 nM
GI50 (HCT-116): < 10 nM
GI50 (BT-549): 39.8 nM
GI50 (HOP-92): 63.1 nM
GI50 [2]: 12.6 nM
GI50 (SF-295): < 10 nM
GI50 (A549): < 10 nM

— ChEMBL document CHEMBL1152599, “Synthesis and in vitro activities of new anticancer duplex drugs linking 2'-deoxy-5-fluorouridine (5-FdU) with 3'-C-ethynylcytidine (ECyd) via a phosphodiester bonding” (2009)
